In assay [1] the test system is HepG2. Description: Antiproliferative activity against human HepG2 cells after 48 hrs by MTT assay. It counts as functional. The following applies: HepG2, 48 h.
The test system of assay [2] is HCT-116. Put plainly: Antiproliferative activity against human HCT116 cells after 48 hrs by MTT assay. In kind it is functional. The following applies: HCT-116, 48 h. (In general: Tetrazolium dyes change colour on reduction, which living cells bring about.)
Assay [3] concerns PC-3. Description: Antiproliferative activity against human PC3 cells after 48 hrs by MTT assay. It counts as functional. The settings on record: PC-3, 48 h.
Assay [4] deals with A549. Description: Antiproliferative activity against human A549 cells after 48 hrs by MTT assay. In kind it is functional. The settings on record: A549, 48 h.
Assay [5] is described as follows: Inhibition of HDAC.
Assay [6] concerns U-937. Put plainly: Induction of granulocytic differentiation in human U937 cells assessed as CD11c positive PI negative cells at 5 uM after 30 hrs by FACS. It counts as functional, cell-based. In outline: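 U937 human leukemia cells treated 30 h at 5 µM; differentiation scored by FACS as the percentage of CD11c-positive, PI-negative cells; values are the mean of four independent replicates.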
On the technique in general: A flow cytometer gives signals particle by particle.

The test system of assay [7] is U-937. Description: Induction of p21WAF1/CIP1 expression in human U937 cells at 5 uM after 24 hrs by Western blot. It counts as functional, cell-based. In general terms: Immunoblotting shows a protein as a band on a membrane.
In assay [8] the target is T1, Protein deacetylase HDAC6 (Homo sapiens) (UniProt Q9UBN7).
T1 sequence (whole entry): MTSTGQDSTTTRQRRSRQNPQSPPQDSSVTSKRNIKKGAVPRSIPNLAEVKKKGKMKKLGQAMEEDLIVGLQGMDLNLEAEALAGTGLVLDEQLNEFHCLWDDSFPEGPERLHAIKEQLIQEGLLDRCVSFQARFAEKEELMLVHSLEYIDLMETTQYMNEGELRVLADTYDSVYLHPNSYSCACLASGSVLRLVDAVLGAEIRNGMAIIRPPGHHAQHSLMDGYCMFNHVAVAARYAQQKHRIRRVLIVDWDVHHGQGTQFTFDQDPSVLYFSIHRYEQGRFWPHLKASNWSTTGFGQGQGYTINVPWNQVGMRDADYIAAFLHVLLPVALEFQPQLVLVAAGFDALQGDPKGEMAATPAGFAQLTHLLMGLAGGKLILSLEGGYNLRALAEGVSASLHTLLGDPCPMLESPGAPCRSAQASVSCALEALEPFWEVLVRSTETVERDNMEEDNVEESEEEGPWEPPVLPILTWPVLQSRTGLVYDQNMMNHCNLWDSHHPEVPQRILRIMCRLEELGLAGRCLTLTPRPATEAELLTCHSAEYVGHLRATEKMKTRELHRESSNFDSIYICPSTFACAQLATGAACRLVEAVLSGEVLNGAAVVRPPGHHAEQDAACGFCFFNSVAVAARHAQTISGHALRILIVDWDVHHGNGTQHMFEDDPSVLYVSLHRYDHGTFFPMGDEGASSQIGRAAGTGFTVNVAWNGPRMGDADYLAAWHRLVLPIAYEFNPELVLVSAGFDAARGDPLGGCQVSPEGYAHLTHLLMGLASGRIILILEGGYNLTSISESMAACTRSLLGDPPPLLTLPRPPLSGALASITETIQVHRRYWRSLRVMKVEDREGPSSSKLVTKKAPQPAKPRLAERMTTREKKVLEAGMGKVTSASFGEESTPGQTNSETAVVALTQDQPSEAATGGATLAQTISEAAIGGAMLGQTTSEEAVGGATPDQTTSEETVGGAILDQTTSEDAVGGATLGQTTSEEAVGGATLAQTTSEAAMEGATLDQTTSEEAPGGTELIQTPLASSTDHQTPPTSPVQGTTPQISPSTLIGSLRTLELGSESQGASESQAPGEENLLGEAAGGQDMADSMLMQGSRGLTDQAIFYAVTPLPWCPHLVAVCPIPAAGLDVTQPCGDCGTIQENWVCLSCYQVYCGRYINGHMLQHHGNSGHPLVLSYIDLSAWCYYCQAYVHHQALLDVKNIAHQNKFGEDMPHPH
Description: Inhibition of HDAC6 in human U937 cells assessed as alpha-tubulin acetylation at 5 uM after 24 hrs by Western blot. It counts as cell-based. The settings on record: U-937. The method in brief: (§1)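 Human leukemia U937 cells exposed to 5 µM for 24 h. Acetyl-histone H3 was read by Western blot as a class I HDAC marker, and acetyl-α-tubulin as an HDAC6 marker.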

Assay [9] addresses Histone deacetylase 4 (Homo sapiens, UniProt P56524). Put plainly: Inhibition of human recombinant his tagged HDAC4 expressed in baculovirus.
The subject of assay [10] is U-937. Put plainly: Induction of apoptosis in human U937 cells at 5 uM after 30 hrs by propidium iodide and annexin V staining. In kind it is functional, cell-based.
Assay [11] relates to U-937. Put plainly: Cell cycle arrest in human U937 cells assessed as accumulation at G1 phase at 5 uM after 30 hrs by FACS. In kind it is functional, cell-based.
Assay [12] concerns the target Histone deacetylase 1 (Homo sapiens, UniProt Q13547). Description: Inhibition of human recombinant HDAC1 expressed in baculovirus.
Assay [13] concerns the target Histone deacetylase (Homo sapiens) (UniProt Q13547+O15379+Q9UBN7+Q92769+Q9UQL6+Q8WUI4+Q9BY41+Q96DB2+P56524+Q9UKV0+Q969S8). Description: Inhibition of HDAC in human U937 cells assessed as histone H3 acetylation at 5 uM after 24 hrs by Western blot. It counts as cell-based. The settings on record: U-937. In outline:
as §1

Assay [14] has as its system U-937. Description: Cell cycle arrest in human U937 cells assessed as accumulation at S phase at 5 uM after 30 hrs by FACS. In kind it is functional, cell-based.

The source made the active and inactive calls. The rule behind the calls is not given here.

Sequence of Histone deacetylase 4 (P56524 whole entry): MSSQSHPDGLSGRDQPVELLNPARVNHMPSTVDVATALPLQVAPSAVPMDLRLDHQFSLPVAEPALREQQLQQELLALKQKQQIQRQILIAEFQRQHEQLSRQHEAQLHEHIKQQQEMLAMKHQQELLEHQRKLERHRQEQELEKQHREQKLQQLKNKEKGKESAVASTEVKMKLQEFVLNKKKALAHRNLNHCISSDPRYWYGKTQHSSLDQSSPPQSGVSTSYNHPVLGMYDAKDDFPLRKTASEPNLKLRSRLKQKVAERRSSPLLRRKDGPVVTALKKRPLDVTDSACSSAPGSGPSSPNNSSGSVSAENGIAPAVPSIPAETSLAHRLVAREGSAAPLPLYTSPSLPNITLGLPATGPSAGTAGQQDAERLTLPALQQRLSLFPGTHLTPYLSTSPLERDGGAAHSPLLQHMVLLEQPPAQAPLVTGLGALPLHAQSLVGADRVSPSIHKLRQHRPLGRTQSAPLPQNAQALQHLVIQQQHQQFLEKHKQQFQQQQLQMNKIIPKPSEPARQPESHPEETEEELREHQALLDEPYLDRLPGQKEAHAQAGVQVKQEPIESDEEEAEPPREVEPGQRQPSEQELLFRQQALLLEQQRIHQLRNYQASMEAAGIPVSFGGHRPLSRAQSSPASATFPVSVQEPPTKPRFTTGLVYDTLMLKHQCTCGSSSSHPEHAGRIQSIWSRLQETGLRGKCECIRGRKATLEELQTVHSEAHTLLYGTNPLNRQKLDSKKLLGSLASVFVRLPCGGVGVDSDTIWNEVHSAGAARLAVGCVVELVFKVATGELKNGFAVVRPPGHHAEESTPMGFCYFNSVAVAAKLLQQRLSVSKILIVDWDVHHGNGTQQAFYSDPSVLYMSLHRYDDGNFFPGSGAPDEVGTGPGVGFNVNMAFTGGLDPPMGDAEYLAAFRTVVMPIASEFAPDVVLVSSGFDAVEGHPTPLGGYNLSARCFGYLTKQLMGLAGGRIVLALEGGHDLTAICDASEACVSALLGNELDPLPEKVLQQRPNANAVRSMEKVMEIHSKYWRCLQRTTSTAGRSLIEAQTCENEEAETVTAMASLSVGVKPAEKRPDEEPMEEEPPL
Sequence of Histone deacetylase 1 (Q13547 whole entry): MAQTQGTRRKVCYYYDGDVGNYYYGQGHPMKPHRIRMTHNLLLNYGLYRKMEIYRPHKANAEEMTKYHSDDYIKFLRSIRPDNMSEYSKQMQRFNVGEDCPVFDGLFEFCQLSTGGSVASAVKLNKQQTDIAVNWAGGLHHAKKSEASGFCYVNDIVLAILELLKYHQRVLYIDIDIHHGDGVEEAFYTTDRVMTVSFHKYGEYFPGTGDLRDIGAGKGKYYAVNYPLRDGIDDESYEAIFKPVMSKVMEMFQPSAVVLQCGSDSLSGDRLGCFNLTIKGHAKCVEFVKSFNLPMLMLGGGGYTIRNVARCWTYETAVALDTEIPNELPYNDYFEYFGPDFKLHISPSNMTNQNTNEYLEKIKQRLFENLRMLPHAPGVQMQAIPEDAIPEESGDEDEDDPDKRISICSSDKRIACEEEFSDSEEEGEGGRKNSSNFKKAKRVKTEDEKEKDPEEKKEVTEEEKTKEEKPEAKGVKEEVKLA

What is called GI50 is the concentration giving 50% growth inhibition. A word on the IC50: it is the concentration at which inhibition is half-maximal. Regarding `Cc1ccc(-c2cnc(N(Cc3ccc(C(=O)NO)cc3)C(C)C)s2)cc1`, the 50% growth inhibitory concentration (GI50) was determined as 2.18 µM in assay [1], 7.8 µM in [2], 1.15 µM in assay [3] and 3.83 µM in assay [4]. The same compound gave a half-inhibitory concentration (IC50) in [5] of 0.168 µM.
For `CCCN(Cc1ccc(C(=O)NO)cc1)c1ncc(-c2ccc(C)cc2)s1` the same measures were 2.55 µM, 5.8 µM, 9.16 µM, 3.31 µM and 0.052 µM.
In the case of `O=C(CCCCCCC(=O)Nc1ccccc1)NO` [VORINOSTAT], the concentration for 50% growth inhibition (GI50) was 63.5 µM in assay [1], 2.69 µM in assay [2], 8.17 µM in assay [3] and more than 200 µM in assay [4]. The compound also gave an IC50 in assay [5] of 0.053 µM.
In the same order, the values of `Cc1ccc(-c2cnc(N(Cc3ccccc3)Cc3ccc(C(=O)NO)cc3)s2)cc1` are 34 µM, 48.8 µM, 10.3 µM, 4.41 µM and 3.11 µM.
Consider `Cc1ccc(-c2cnc(N(Cc3ccc(C(=O)NO)cc3)CC(C)C)s2)cc1`, for which the GI50 is 7.42 µM in assay [1], 5.9 µM in [2], 9.34 µM in assay [3] and 20.4 µM in assay [4]. For the same compound, inhibition in [5] was half-maximal at 0.494 µM (IC50).
On to `Cc1ccc(OCCN(Cc2ccc(C(=O)NO)cc2)c2ncc(-c3ccc(C)cc3)s2)cc1`, for which the outcome in assay [6], in assay [7], in [10] and in [11] was Active. The inhibition result in assay [8] and in [13] was “Active” throughout. Also, the results for the IC50 in assay [9], in [12] and in assay [5] were more than 50 µM, 1.05 µM and 0.101 µM, respectively. Besides, the concentration for 50% growth inhibition (GI50) in assay [1] turned out to be 11.5 µM; in assay [2], 17.3 µM; in assay [3], 5.57 µM; in assay [4] it was 11.2 µM.
As for `Cc1ccc(-c2cnc(N(CCCOc3ccccc3)Cc3ccc(C(=O)NO)cc3)s2)cc1`, the outcome in assay [7] and in assay [11] was Active. Further, the inhibition result in assay [8] and in assay [13] was “Active” in each case. For the same compound, the GI50 in [1] stood at 23.4 µM; in assay [2], 4.14 µM; in [3], 17.5 µM; in assay [4], 2.53 µM. Besides, 0.195 µM corresponded to half-maximal inhibition in [5] (IC50).
As for `CCCCCCN(Cc1ccc(C(=O)NO)cc1)c1ncc(-c2ccc(C)cc2)s1`, the GI50 was 7.42 µM in assay [1], 4.85 µM in [2], 5.27 µM in assay [3] and 3.71 µM in [4]. In assay [5], this compound returned an IC50 of 2.79 µM.
For `CCCCN(Cc1ccc(C(=O)NO)cc1)c1ncc(-c2ccc(C)cc2)s1` the same measures were 4.3 µM, 8.78 µM, 6.41 µM, 4.78 µM and 1.35 µM.
Take `Cc1ccc(OCCCCN(Cc2ccc(C(=O)NO)cc2)c2ncc(-c3ccc(C)cc3)s2)cc1`: the result in assay [6], in assay [10] and in [14] was Active. For the same compound, the GI50 in assay [1] was 11 µM; in [2], 0.58 µM; in assay [3], 1.22 µM; in assay [4] it was 8.63 µM. The same compound came in with a 50% inhibitory concentration (IC50) in assay [5] of 1.67 µM.
For the compound `CCCCCCCCN(Cc1ccc(C(=O)NO)cc1)c1ncc(-c2ccc(C)cc2)s1`, the GI50 in [1] stood at 8.76 µM; in assay [2], 6.5 µM; in assay [3] it was 13.3 µM; in assay [4], 4.63 µM. In [5], the IC50 was found to be 1.59 µM.
In the same order, the values of `CCCCCN(Cc1ccc(C(=O)NO)cc1)c1ncc(-c2ccc(C)cc2)s1` are 7.02 µM, 23.3 µM, 5.06 µM, 9.14 µM and 4.33 µM.
As to `Cc1ccc(-c2cnc(N(CCOc3ccccc3)Cc3ccc(C(=O)NO)cc3)s2)cc1`, the result in [6], in assay [7], in [10] and in assay [11] was Active. Moreover, the inhibition entry in assay [8] was “inactive”. In addition, the IC50 is more than 50 µM in [9], 2.3 µM in assay [12] and 0.041 µM in assay [5]. For the same compound, the concentration for 50% growth inhibition (GI50) in assay [1] stood at 12 µM; in [2], 8.81 µM; in assay [3], 7.86 µM; in assay [4] it was 14 µM. The inhibition result in [13] is “Active”.
`CCN(Cc1ccc(C(=O)NO)cc1)c1ncc(-c2ccc(C)cc2)s1`: the GI50 in [1] turned out to be 1.12 µM; in assay [2], 6.87 µM; in [3], 10.3 µM; in assay [4] it was 2.7 µM. The compound also returned a half-maximal inhibitory concentration (IC50) in assay [5] of 0.054 µM.
`Cc1ccc(OCCCN(Cc2ccc(C(=O)NO)cc2)c2ncc(-c3ccc(C)cc3)s2)cc1`: the result in [7] and in assay [11] was Active. For the same compound, the inhibition entry in [8] and in assay [13] was “Active” each time. Further, the concentration for 50% growth inhibition (GI50) is 12.2 µM in assay [1], 12.6 µM in assay [2], 9.33 µM in [3] and 32.5 µM in [4]. In addition, in [5], the IC50 came to 1.07 µM.
Take `Cc1ccc(-c2cnc(N(CCCCOc3ccccc3)Cc3ccc(C(=O)NO)cc3)s2)cc1`: the inhibition result in [8] and in assay [13] was “Active” each time. Also, the GI50 in assay [1] turned out to be 16.6 µM; in assay [2], 0.68 µM; in assay [3], 10.3 µM; in assay [4] it was 14.2 µM. The outcome in assay [11] was Active. This compound also yielded a 50% inhibitory concentration (IC50) in assay [5] of 0.057 µM.

The values above are taken from ChEMBL document CHEMBL1156110, “Novel N-hydroxybenzamide-based HDAC inhibitors with branched CAP group” (Bioorg Med Chem Lett, 2009).
